As usually defined, the IC50 is the concentration that gives 50% inhibition. The low end stands for higher potency, the high end for lower potency.

22 molecules from ChEMBL document CHEMBL1817548, “Epigenetic profiling of the antitumor natural product psammaplin A and its analogues” (Bioorg Med Chem, 2011) can be followed below.

Active and inactive are the calls of the source. The rule behind the calls is not given here.

Assay [1] relates to U-937. Description: Cell cycle arrest in human U937 cells assessed as accumulation at G1 phase at 5 uM after 30 hrs by propidium iodide staining based flow cytometry. Format: functional. A digest of the protocol: (§1)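 U937 cells in RPMI with 10% FBS and antibiotics, kept at 200,000 cells/mL, exposed to compound at 5 µM (in DMSO). DNA content was read by flow cytometry and phases modelled with ModFit. Values are means of independent duplicates.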

The target of assay [2] is Histone deacetylase 1 (Homo sapiens) (UniProt Q13547). Description: Inhibition of human recombinant GST-tagged HDAC1 expressed in Sf9 cells using Fluor de Lys as substrate at 5 uM after 0.5 hrs by fluorimetry. An outline of the steps: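 GST-HDAC1 was expressed in Sf9 cells via baculovirus and purified on glutathione beads. Enzyme was incubated with Fluor de Lys acetyl-lysine substrate ±5 µM compound for 0.5 h at 37 °C, followed by developer for 30 min. Fluorescence was read at ex 360/em 460 nm and reported as percent of control activity.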
Sequence of Histone deacetylase 1 (Homo sapiens) (Q13547 whole entry): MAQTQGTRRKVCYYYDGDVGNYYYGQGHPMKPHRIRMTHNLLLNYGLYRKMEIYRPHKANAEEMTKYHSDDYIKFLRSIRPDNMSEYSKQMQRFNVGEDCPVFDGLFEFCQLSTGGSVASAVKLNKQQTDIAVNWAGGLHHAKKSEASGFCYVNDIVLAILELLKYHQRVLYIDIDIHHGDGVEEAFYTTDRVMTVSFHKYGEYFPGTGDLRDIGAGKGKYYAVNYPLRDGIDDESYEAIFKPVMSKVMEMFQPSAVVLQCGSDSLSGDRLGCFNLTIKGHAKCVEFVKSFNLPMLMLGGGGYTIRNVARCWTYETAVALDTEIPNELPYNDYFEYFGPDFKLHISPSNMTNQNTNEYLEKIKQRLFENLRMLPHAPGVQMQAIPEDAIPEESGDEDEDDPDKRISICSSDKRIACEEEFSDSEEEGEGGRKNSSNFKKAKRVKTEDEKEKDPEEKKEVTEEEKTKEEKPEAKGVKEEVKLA

For assay [3], the target named is T1, NAD-dependent protein deacetylase sirtuin-1 (Homo sapiens) (UniProt Q96EB6).
T1 sequence (whole entry): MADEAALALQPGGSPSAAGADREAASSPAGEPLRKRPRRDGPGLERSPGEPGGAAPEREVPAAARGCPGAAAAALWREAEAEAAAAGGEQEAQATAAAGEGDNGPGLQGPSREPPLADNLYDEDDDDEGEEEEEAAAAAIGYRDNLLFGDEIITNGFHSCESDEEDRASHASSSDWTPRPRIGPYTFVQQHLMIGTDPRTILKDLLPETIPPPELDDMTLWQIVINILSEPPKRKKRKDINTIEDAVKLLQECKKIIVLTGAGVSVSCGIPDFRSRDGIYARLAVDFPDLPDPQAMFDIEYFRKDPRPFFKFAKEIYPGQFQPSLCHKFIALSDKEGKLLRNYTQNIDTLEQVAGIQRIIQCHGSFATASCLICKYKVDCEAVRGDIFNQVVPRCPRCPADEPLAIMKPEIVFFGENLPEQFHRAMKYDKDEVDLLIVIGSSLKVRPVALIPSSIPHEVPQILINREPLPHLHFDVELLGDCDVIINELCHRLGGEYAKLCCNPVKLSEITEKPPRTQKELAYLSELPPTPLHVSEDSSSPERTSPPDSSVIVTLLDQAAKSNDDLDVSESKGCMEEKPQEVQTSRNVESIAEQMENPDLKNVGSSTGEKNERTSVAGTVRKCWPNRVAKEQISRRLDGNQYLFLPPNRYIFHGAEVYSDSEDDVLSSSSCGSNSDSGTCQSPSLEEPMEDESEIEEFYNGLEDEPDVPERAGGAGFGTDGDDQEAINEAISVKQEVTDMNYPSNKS
Briefly: Inhibition of recombinant human SIRT1 lysine deacetylase activity at 50 uM after 60 mins by fluorimetry relative to control. A digest of the protocol: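 Human SIRT1 expressed in E. coli BL21 and affinity-purified (1 µg) was reacted with acetylated p53 peptide (aa 379–382), 1 mM DTT and 200 µM NAD⁺, with compound at 50 µM, 60 min at 37 °C. Fluorescence was read at ex 360/em 450 nm. Results are mean and SD of four independent experiments as percent of untreated control.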

Assay [4] relates to U-937. Briefly: Induction of apoptosis in human U937 cells assessed as caspase 3 activation at 5 uM after 30 hrs by FACS analysis. It counts as functional. A digest of the protocol: (§2)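 Caspase 3 activity was read in living U937 cells after 5 µM exposure. About 1×10^6 cells were washed twice in cold PBS and loaded 1 h on ice with cell-permeable fluorescent substrate FAM-DEVD-FMK. After washing, cells were analysed by FACS. Runs were in duplicate; values are mean ± SD.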
(Flow cytometry measures light scatter and fluorescence of single cells or particles in a stream.)

For assay [5], the target named is Histone deacetylase (Homo sapiens) (UniProt Q13547+O15379+Q9UBN7+Q92769+Q9UQL6+Q8WUI4+Q9BY41+Q96DB2+P56524+Q9UKV0+Q969S8). Description: Inhibition of HDAC1 in human U937 cells assessed a increase in histone H3 acetylation in human U937 cells at 5 uM after 24 hrs by Western blot analysis. Format: cell-based. The conditions noted are these: U-937. An outline of the steps:
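U937 cells were treated 24 h at 5 µM, then lysed in Triton extraction buffer. Histones were acid-extracted with 0.2 M HCl overnight at 4 °C and protein was quantified by Bradford. 10 µg of histone extract was run on 15% polyacrylamide gels and immunoblotted with pan-acetyl-histone H3 antibody.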
For orientation: In western blotting, separated proteins are transferred to a membrane and probed.

Assay [6] deals with CREB-binding protein/Histone acetyltransferase p300 (Homo sapiens) (UniProt Q09472+Q92793). Briefly: Inhibition of recombinant human p300/CBP using [3H]-acetyl CoA at 50 uM after 2 hrs by scintillation counting relative to control. Format: protein assay. An outline of the steps: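 CBP fragment (aa 1098–1877) expressed in E. coli BL21 and affinity-purified (1 µg) was incubated in HAT buffer with histone H4 peptide (aa 2–24, 10 µg) and 20 µM acetyl CoA carrying 0.5 µCi/mL [³H]-acetyl CoA, compound at 50 µM, for 2 h at 37 °C. Samples were spotted on P81 paper in triplicate, washed in TCA and acetone, and counted. Output is percent of untreated control.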

Assay [7] deals with U-937. Description: Induction of human U937 cell differentiation into granulocytes assessed as expression of CD11c marker on cell membrane at 5 uM after 30 to 40 hrs by PI staining based FACS analysis. It counts as functional. A digest of the protocol:
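After 5 µM treatment, U937 cells were stained with PE-conjugated anti-CD11c; controls got PE mouse IgG1, 30 min at 4 °C in the dark. Cells were washed and taken up in PBS with propidium iodide (0.25 µg/mL), then read by FACS. Result is percent CD11c-positive/PI-negative cells, mean of independent quadruplicates.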

Assay [8] has as its system U-937. Briefly: Induction of apoptosis in human U937 cells assessed as caspase 3 activation at 5 uM after 40 hrs by FACS analysis. It counts as functional, cell-based. An outline of the steps:
as §2

Assay [9] has as its system U-937. Briefly: Cell cycle arrest in human U937 cells assessed as accumulation at G2/M phase at 5 uM after 30 hrs by propidium iodide staining based flow cytometry. It counts as functional. A digest of the protocol: as §1
Assay [10] has as its system U-937. Description: Cell cycle arrest in human U937 cells assessed as accumulation at S phase at 5 uM after 48 hrs by propidium iodide staining based flow cytometry. It counts as functional. A digest of the protocol: as §1
Assay [11] relates to U-937. Briefly: Cell cycle arrest in human U937 cells assessed as accumulation at G2/M phase at 5 uM after 48 hrs by propidium iodide staining based flow cytometry. It counts as functional. An outline of the steps:
as §1

The test system of assay [12] is U-937. Description: Cell cycle arrest in human U937 cells assessed as accumulation at G1 phase at 5 uM after 48 hrs by propidium iodide staining based flow cytometry. It counts as functional. An outline of the steps:
as §1

The nature of assay [13]: Inhibition of HDAC in cell-free system.
The nature of assay [14]: Inhibition of DNMT in cell-free system.
The subject of assay [15] is U-937. Briefly: Cell cycle arrest in human U937 cells assessed as accumulation at G1 phase at 5 uM by propidium iodide staining based flow cytometry. The conditions noted are these: TDE = time-dependent effect. It counts as functional. An outline of the steps: as §1

As for `O=C(CCCCCCC(=O)Nc1ccccc1)NO`, the outcome with U-937 [1] was Active.

Take `O=C(NCCO)/C(Cc1ccc(O)c(Br)c1)=N/O`: the inhibition entry in [2] is “inactive”.

For the molecule `O=C(NCCCCSSCCCCNC(=O)/C(Cc1ccc(O)c(Br)c1)=N/O)/C(Cc1ccc(O)c(Br)c1)=N/O`, the inhibition result in assay [2] is “inactive”.

Regarding `O=C(NCCSSCCNC(=O)/C(Cc1ccc(O)cc1)=N/O)/C(Cc1ccc(O)cc1)=N/O`, the inhibition result in assay [3] and in assay [2] was “Active” throughout. For the same molecule, the Activity in the assay with U-937 [1] amounted to 80%. Moreover, the “caspase 3 activation” value in the assay with U-937 [4] worked out at 30%. In addition, in [5], the result was Active. Also, the inhibition result in [6] is “inactive”.

For `Cc1ccc(C(=O)Nc2ccc(S(=O)(=O)O)c3cc(S(=O)(=O)O)cc(S(=O)(=O)O)c23)cc1NC(=O)c1cccc(NC(=O)Nc2cccc(C(=O)Nc3cc(C(=O)Nc4ccc(S(=O)(=O)O)c5cc(S(=O)(=O)O)cc(S(=O)(=O)O)c45)ccc3C)c2)c1`, the inhibition entry in [3] was “Active”.

As to `O=C(NCCCCCSSCCCCCNC(=O)/C(Cc1ccc(O)c(Br)c1)=N/O)/C(Cc1ccc(O)c(Br)c1)=N/O`, the inhibition entry in assay [2] was “inactive”.

On to `O=C(NCCSSCCNC(=O)/C(Cc1ccccc1)=N/O)/C(Cc1ccccc1)=N/O`, for which the inhibition result in [3] and in assay [2] was “Active” throughout. For the same molecule, the Activity with U-937 [1] stood at 80%. Besides, the “caspase 3 activation” value in the assay on U-937 [4] amounted to 30%. Further, in [5], the result was Active. Besides, the inhibition entry in assay [6] was “inactive”.

Regarding `Nc1ccccc1NC(=O)c1ccc(CNC(=O)OCc2cccnc2)cc1`, the result in the assay on U-937 [1] was Active.

In the case of `CSCCNC(=O)/C(Cc1ccc(O)c(Br)c1)=N/O`, the inhibition entry in assay [2] is “inactive”. The outcome in the assay with U-937 [7] was Active.

Take `O=C(NCCCSSCCCNC(=O)/C(Cc1ccc(O)c(Br)c1)=N/O)/C(Cc1ccc(O)c(Br)c1)=N/O`: the inhibition result in assay [2] was “inactive”.

For the molecule `O=C(CCc1ccc(O)c(Br)c1)NCCSSCCNC(=O)CCc1ccc(O)c(Br)c1`, the inhibition result in assay [3] was “Active”. Moreover, the inhibition entry in assay [2] and in [6] was “inactive” in each case. In addition, in the assay on U-937 [1], the Activity was 80%. The outcome with U-937 [8] was inactive.

On to `O=C(NCCSSCCNC(=O)/C(Cc1cc(Br)c(O)c(Br)c1)=N/O)/C(Cc1cc(Br)c(O)c(Br)c1)=N/O`, for which, in assay [3], the inhibition result was “Active”. The inhibition entry in assay [2] and in [6] was “inactive” throughout. The Activity in the assay with U-937 [1] is 80%. Moreover, the result in the assay on U-937 [8] was inactive. Further, the outcome in [5] was Active.

Regarding `O=C(NCCSSCCNC(=O)/C(Cc1ccc(O)c(I)c1)=N/O)/C(Cc1ccc(O)c(I)c1)=N/O`, the inhibition entry in assay [3] and in assay [2] was “Active” in each case. The Activity in the assay on U-937 [1] was determined as 80%. The “caspase 3 activation” value in the assay with U-937 [4] is recorded as 30%. Besides, the result in [5] was Active. The inhibition result in [6] is “inactive”.

Consider `O=C(NCCCCCCNC(=O)/C(Cc1ccc(O)c(Br)c1)=N/O)/C(Cc1ccc(O)c(Br)c1)=N/O`, for which the inhibition result in assay [2] is “inactive”.

In the case of `O=C(NCCSSCCNC(=O)/C(Cc1ccc(O)c(Cl)c1)=N/O)/C(Cc1ccc(O)c(Cl)c1)=N/O`, the inhibition entry in assay [3] and in assay [2] was “Active” in each case. Also, the Activity with U-937 [1] worked out at 80%. For the same molecule, the “caspase 3 activation” value in the assay on U-937 [4] was 30%. Besides, the outcome in [5] was Active. The inhibition entry in [6] was “inactive”.

On to `C=CC/C=C\C/C=C\CCCCCCCc1cccc(O)c1C(=O)O`, for which, in [6], the inhibition result was “Active”.

As to `O=C(NCCCCCCSSCCCCCCNC(=O)/C(Cc1ccc(O)c(Br)c1)=N/O)/C(Cc1ccc(O)c(Br)c1)=N/O`, the inhibition entry in assay [2] is “inactive”.

As to `O=C(NCCSSCCNC(=O)/C(Cc1cccc(O)c1)=N/O)/C(Cc1cccc(O)c1)=N/O`, the inhibition result in assay [3] and in assay [2] was “Active” throughout. Further, the Activity with U-937 [1] is 80%. Moreover, the “caspase 3 activation” value with U-937 [4] stood at 30%. Also, the result in assay [5] was Active. Besides, the inhibition result in assay [6] is “inactive”.

On to `COCCNC(=O)/C(Cc1ccc(O)c(Br)c1)=N/O`, for which the inhibition result in assay [2] is “inactive”.

For `O=C(NCCSSCCNC(=O)/C(Cc1ccc(O)c(F)c1)=N/O)/C(Cc1ccc(O)c(F)c1)=N/O`, the inhibition entry in assay [3] and in [2] was “Active” each time. In addition, the Activity in the assay with U-937 [1] is given as 80%. Moreover, the “caspase 3 activation” value in the assay on U-937 [4] was found to be 30%. Further, in [5], the outcome was Active. Further, in [6], the inhibition entry was “inactive”.

Consider `O=C1C=CC2(C=C1Br)CC(C(=O)NCCSSCCNC(=O)C1=NOC3(C=CC(=O)C(Br)=C3)C1)=NO2` (stereo not given), for which the inhibition result in assay [2] is “inactive”. Further, the outcome in the assay on U-937 [4] and with U-937 [9] was Active. Besides, the outcome with U-937 [10], in the assay with U-937 [11] and in the assay with U-937 [12] was inactive.

As to `O=C(NCCSSCCNC(=O)/C(Cc1ccc(O)c(Br)c1)=N/O)/C(Cc1ccc(O)c(Br)c1)=N/O` [PSAMMAPLIN A], the inhibition entry in [3] and in assay [2] was “Active” throughout. The figures for the IC50 in [13] and in assay [14] were 4.2 nM and 18.6 nM, respectively. Besides, the figures for the Activity with U-937 [1] and with U-937 [15] were 60% and “tde”, respectively. In addition, the result in the assay on U-937 [4] and in the assay on U-937 [7] was Active. The inhibition result in assay [6] is “inactive”.
